# Lmaj promast: inhibitors of Leishmania major promastigote growth. Leishmania major promastigotes, resazurin fluorescence viability. 9% of 200,000 active. inhibition, % at 10 µM; in the data active = inhibition above about 50%;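 also: promastigotes grown with compound for 44 hours at 28 °C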
# Ba/F3 V617F tox: loss of viability in JAK2V617F-driven Ba/F3 cells; AID 1446; inhibition, % at 5.6 µM; Ba/F3 EpoR-JAK2V617F viability, ATP luminescence; 1.1% of 220,000 active;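 active = inhibition above the campaign mean plus 3 SD over all tested compounds, cut at about 24% in these data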;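 also: cytokine-independent growth of Ba/F3 cells driven by EpoR plus mutant JAK2; 0% = DMSO-treated cells and 100% = JAK inhibitor I control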
# BaF3 tox: parental Ba/F3 viability inhibition as JAK2V617F counter-screen; CellTiter-Glo ATP luminescence; inhibition, % at 5.6 µM; 1.1% of 220,000 active; AID 1486;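 active = inhibition above a per-campaign cutoff, the mean inhibition of all tested compounds plus 3 SD, cut at about 27% in these data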;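 also: 0% = DMSO wells and 100% = JAK Inhibitor I control wells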
# bCat nuc transl: alters nuclear translocation of beta-catenin in HeLa cells | nuclear translocation activity, % at 5 µM | 0.3% of 190,000 active | immunofluorescence imaging | AID 1665;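 active = nuclear translocation activity above 50% at 5 µM, with a well cell count of 50 or more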;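 also: per-cell ratio of nuclear to cytoplasmic median beta-catenin stain intensity; plate controls were DMSO negative control for no effect and GSK-3 inhibitor IX positive control for full effect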
#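 System: HeLa cells, endogenous beta-catenin; compound dosing: 5 µM primary single dose, 0.1% DMSO, 0.02–20 µM confirmation series; incubation: 24 h compound exposure at 37°C, 5% CO2; signal: beta-catenin immunofluorescence imaging with DAPI; evaluation: % activation, nuclear-to-cytoplasmic median beta-catenin signal ratio per cell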
# APP 5UTR inh: APP translation inhibition; SH-SY5Y APP 5'UTR-luciferase reporter, luminescence; inhibition, % at 2 µM; 0.82% of 190,000 active; AID 1285;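 active = inhibition above a set limit, derived from the sample mean plus 3 SD, cut at about 45% in these data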
# MT stabilizer: microtubule stabilizers in HeLa cells; AID 2205; 0.83% of 200,000 active; HeLa tubulin immunostaining HCS, 24 h; share of cells brighter than vehicle mean+2SD; % tubulin-high responders, % at 10 µM;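 active = plate Z-score above 3 for both tubulin-high and condensed-nucleus cell shares, with cell loss under 80%, at 10 µM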;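 also: anti alpha tubulin signal scored within the nucleus-defined area of each cell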
# Starred values were filed as active, the others as inactive; . = no result given. In the library only some 9.6% were active in any assay of this set; here they are far more common.
SMILES,Lmaj promast,Ba/F3 V617F tox,BaF3 tox,bCat nuc transl,APP 5UTR inh,MT stabilizer
CCOC(=O)N1CCN(C(=S)NC(=O)c2ccc(F)cc2)CC1,-7,-1,6,0,-38,2
O=C(CNC(=S)N(Cc1ccccc1)Cc1cccnc1)NCCN1CCOCC1,-6,-5,-2,2,8,2
CCN(CC)CCN(Cc1cc2cc(C)c(C)cc2[nH]c1=O)C(=S)NCc1ccco1,60*,-1,-1,1,13,4
Cn1c(=O)c(=O)n(C)c2cc(S(=O)(=O)NCc3ccc(Cl)cc3)ccc21,100*,0,4,0,-17,5
OCC1(Cc2cccc(C(F)(F)F)c2)CCN(Cc2cc3ccccc3o2)CC1,84*,1,6,2,-14,1
O=C(CN1C2=NCCN2c2ccccc21)C12CC3CC(CC(C3)C1)C2,101*,3,1,0,-6,2
CCOC(=O)c1ccc(NC(=O)c2cn(-c3ccccc3)nc2-c2ccncc2)cc1,14,-5,4,-6,-2,1
O=C(N/C=N/O)C1=NOC(CNc2ncc(C(F)(F)F)cc2Cl)C1 (centres undefined),99*,-2,2,.,-11,1
N#Cc1nnn(-c2cc(Cl)cc(Cl)c2)c1N,.,0,5,-1,.,.
CC1(C)OC(=O)C(=CNn2cnc3ccccc3c2=O)C(=O)O1,7,2,5,0,-132,5
N#CC1=C(N)Oc2cc(N)ccc2C1c1cccnc1 (centres undefined),-7,0,0,0,-17,24*
COc1ccc(Cc2cnc(N)s2)cc1,-5,3,4,-2,13,3
CCSc1nnc(NC(=O)c2ccccn2)s1,98*,-3,8,.,-56,3
CCOc1ccc(NC(=O)CC2C(=O)Nc3ccccc3N2C(=O)c2ccccc2)cc1 (centres undefined),-2,-1,5,-2,-10,3
COc1ccc(C(=O)/C=C/Nc2ccc(S(=O)(=O)Nc3onc(C)c3C)cc2)cc1,66*,2,11,-3,4,2
CC(=O)OCCCNc1cc(SCc2ccco2)c2nonc2c1[N+](=O)[O-],51*,-5,0,0,-1,3
CCC(C)NS(=O)(=O)c1ccc(NC(=O)c2ccc([N+](=O)[O-])cc2Cl)cc1 (centres undefined),13,4,5,1,9,6
CC(O)[C@H]1CNC(=O)C(=O)N1CCc1cc(C(F)(F)F)cc(C(F)(F)F)c1 (some centres undefined),.,.,.,0,.,.
COc1c(C(=O)NNC(=O)c2ccccc2Cl)csc1Br,.,3,0,0,.,.
c1ccc(Nc2c(-c3ccco3)nc3ccccn23)cc1,49,-2,7,.,-1,3
CCC(C)NCCCOc1cc(Cl)ccc1Cl (centres undefined),100*,2,6,-1,-3,2
COc1cc2nc(Cl)nc(N3CCN(C)CC3)c2cc1OC,9,1,2,-1,9,4
COc1ccccc1/C=C/C(=O)Nc1ccc2c(c1)OCCO2,18,3,12,73*,-134,24*
COc1cc(/C=C/C(=O)OCC(=O)N2CC3(C)CC2CC(C)(C)C3)ccc1O (centres undefined),15,-6,0,-1,-9,3
Cc1[nH]n(-c2ccccc2)c(=O)c1C(C[N+](=O)[O-])c1ccc(Cl)cc1 (centres undefined),48,-5,3,-3,-6,3
SMILES,Lmaj promast,Ba/F3 V617F tox,BaF3 tox,bCat nuc transl,APP 5UTR inh,MT stabilizer
Cc1ccc(C)c(N2CCN(C(=S)NC3CCCCC3)CC2)c1,58*,1,3,-1,0,2
CCOc1nc(NC2CCCCC2)nc(NC(C)(C)C)n1,78*,-4,-1,1,1,2
NC(=O)C1CCN(CC(=O)Nc2ccccc2Sc2ccccc2)CC1,3,-1,1,6,4,3
c1ccc(CSc2ncnc3sccc23)cc1,1,3,11,-3,12,3
COC(=O)C1=C(Nc2ccc(C)cc2)C=C(C)C(C(=O)OC)C1c1cccc(OC)c1 (centres undefined),45,1,4,57*,-20,18
Cc1nccn1CC(=O)N/N=C/c1cccc(O)c1,61*,-1,1,1,2,4
COc1cccc(Cn2c(NCc3ccco3)nc3c2c(=O)n(C)c(=O)n3C)c1,4,59*,86*,0,-10,4
CCOC(=O)N[C@H](Cc1c[nH]c2ccccc12)C(=O)NC1CC1,.,-5,0,0,.,.
Cc1ccc(Cn2c(SCCN3CCCCC3)nc3c2c(=O)n(C)c(=O)n3C)cc1,99*,-3,-1,-4,-6,3
Cc1cc(C)c2cc(CN(Cc3nnnn3C3CCCCC3)CC3CCCO3)c(=O)[nH]c2c1 (centres undefined),99*,-2,8,-3,2,3
CCC(=O)N1CCc2cc(S(=O)(=O)NCCC(=O)N3CCN(Cc4ccccc4)CC3)ccc21,1,-2,1,-8,9,1
CCN(C(=O)COC(=O)c1cccc(-n2cnnn2)c1)C1CCCCC1,0,-2,3,2,-5,5
CCCCC(=O)Nc1sc2c(c1C(=O)OCC)CCC(C=O)=C2Cl,99*,-3,1,2,-16,3
Oc1ccc(-c2csc(Nc3ncccn3)n2)cc1,3,0,-3,0,-173,5
Cc1ccc(NC(=O)NNS(=O)(=O)c2ccc(Br)cc2)cc1,-6,2,1,.,-31,4
COCCNC(=S)Nc1cc(OC)c(OC)cc1C#N,12,-2,2,0,-12,4
CCOC(=O)Cc1c(C)nc2c(-c3ccccc3)c[nH]n2c1=O,-6,6,4,-1,-13,19*
CN1C2CCC1/C(=C\c1ccccc1F)C(=O)/C2=C/c1ccccc1F,26,17,4,-3,0,3
COc1ccc(/C=N/NC(N)=S)cc1OC(=O)c1cccc2ccccc12,99*,4,4,.,-19,35*
COc1ccc(/C=N/NC(=O)c2cccnc2)cc1CN1CCc2cc(OC)c(OC)cc2C1C (centres undefined),0,-2,4,1,6,3
CCOc1ccccc1NC(=O)c1ccc2nccnc2c1,-4,3,2,-4,20,3
Cc1cc(NC(=O)CCc2ccccc2)c([N+](=O)[O-])cc1C,51*,4,8,0,-17,6
CS(=O)(=O)N(CC(=O)NC1CC2CCC1C2)c1ccc(Oc2ccccc2)cc1 (centres undefined),36,-3,5,-1,1,3

# Screening data as filed in PubChem.
